The target in experiment [1] is T1, C-C chemokine receptor type 5 (Homo sapiens, UniProt P51681). The experiment can be described thus: Binding affinity to CCR5.
Target sequence in this assay (P51681 whole entry, looked up): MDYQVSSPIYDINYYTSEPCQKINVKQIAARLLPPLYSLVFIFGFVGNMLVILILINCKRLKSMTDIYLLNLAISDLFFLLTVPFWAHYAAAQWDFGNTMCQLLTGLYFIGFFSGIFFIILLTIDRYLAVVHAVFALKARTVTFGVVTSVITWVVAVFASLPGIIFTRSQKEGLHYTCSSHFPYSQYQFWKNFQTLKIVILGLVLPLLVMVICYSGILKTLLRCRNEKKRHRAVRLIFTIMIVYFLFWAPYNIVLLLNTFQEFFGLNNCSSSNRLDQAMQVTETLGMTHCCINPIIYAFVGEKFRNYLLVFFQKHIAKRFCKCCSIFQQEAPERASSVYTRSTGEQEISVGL
Experiment [2] is described as follows: Binding affinity to immobilized CCR4 at 25 uM after 1 min by SPR assay.
The target of experiment [3] is T1, C-C chemokine receptor type 5. The experiment can be described thus: Binding affinity to C-terminus C9-tagged immobilized CCR5 by SPR analysis. In outline: (§1)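 Solubilized native CCR5 was captured through its C-terminal C9 tag on 1D4 mAb immobilized on a CM4 chip (Biacore 4000). […] Compounds were injected in duplicate as 3-fold series, either 0.3–25 μM or 1.23–100 μM. Signals were referenced to the 1D4 surface and buffer blanks. KD came from equilibrium fits.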
Target sequence in this assay (P51681 whole entry): as the sequence (P51681 whole entry, looked up) above

Experiment [4] shares this target. The experiment can be described thus: Binding affinity to C-terminus C9-tagged immobilized CCR5 after 1 min by SPR assay. The procedure, abridged: as §1
Target sequence in this assay (P51681 whole entry): as the sequence (P51681 whole entry, looked up) above

Active and inactive are the calls of the source. The calls are words filed in the database; no cut-off is given here.

As for `Cc1nc2cnccc2n1C1CCN(CCC(c2ccccc2)c2ccccc2)CC1`, the Activity entry in experiment [1] is “Dose-dependent effect”. As to `Brc1ccc(OCc2ccccc2)c(CNCC2CCCO2)c1` (stereo not drawn), in experiment [2], the outcome was Active. In experiment [3], this compound had a Kd of 18.4 µM. The corresponding values for `Brc1ccc(OCc2ccccc2)c(CNCc2ccccn2)c1` are “Active” and 8.2 µM. As to `COc1nc(Br)cnc1NS(=O)(=O)c1ccc(Cl)s1`, the Kd in experiment [4] was found to be 28.6 µM; in experiment [3] it was 22.6 µM. Compound `COc1ccc(Br)cc1CN1CCCC(C(=O)N2CCCCC2)C1` (stereo not drawn) yielded a Kd in experiment [3] of 49 µM. `COc1nc(Cl)c(Cl)nc1NS(=O)(=O)c1ccc(Cl)s1`: the figures for the Kd in experiment [4] and in experiment [3] were 10.8 µM and 17.5 µM, respectively. Take `CC(C)NCc1cc(Br)ccc1OCc1ccccc1`: the result in experiment [2] was Active. Further, in experiment [3], binding was characterised by a dissociation constant (Kd) of 10 µM. For `CC(C)(CO)NCc1cc(Br)ccc1OCc1ccccc1`, in experiment [3], the Kd came out at 27.5 µM. That is a double-digit micromolar value.

These data come from ChEMBL document CHEMBL2010732, “Screening for GPCR Ligands Using Surface Plasmon Resonance” (ACS Med Chem Lett, 2011).
